# Source: PubChem BioAssay AID588627 (Johns Hopkins Ion Channel Center, 2011)
# Hit rate of the full screen: of about 310,000 compounds, about 1,400 (0.45%) were called active.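 The calls were made as follows: active = calcium response B-score plate-corrected fluorescence ratio at least 3 library SD, with starting fluorescence B-score inside 5 SD; inactive = the rest.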 What follows is part of a selection rich in actives, with near analogues and random picks from the rest.
# Target: Mas-related G-protein coupled receptor member X1 (Homo sapiens) (UniProt Q96LB2)
# Sequence (Q96LB2 whole entry, looked up): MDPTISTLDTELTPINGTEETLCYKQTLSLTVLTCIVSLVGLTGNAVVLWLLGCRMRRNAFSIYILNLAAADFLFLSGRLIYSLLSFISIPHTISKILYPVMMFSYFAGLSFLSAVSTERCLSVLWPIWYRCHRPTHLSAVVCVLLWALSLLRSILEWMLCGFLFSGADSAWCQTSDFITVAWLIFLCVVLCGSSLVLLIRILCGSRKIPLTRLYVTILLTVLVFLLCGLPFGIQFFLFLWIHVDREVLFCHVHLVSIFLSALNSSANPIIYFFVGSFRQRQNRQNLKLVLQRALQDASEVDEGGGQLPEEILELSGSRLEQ
# Test: MrgX1 activation via calcium signaling – HEK293 cells, Fluo-4 calcium flux, primary screen (AID 588627);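 as to B-score: B-score of the peak-minus-trough calcium fluorescence change over baseline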
# Conditions: Fluo-4 calcium fluorescence, agonist mode, at 10 µM; stronger effect = higher value
# Summary of the method: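 System – MrgX1-expressing HEK293 cells · Incubation – cells plated overnight, dye loaded 0.5 h 37 °C, 0.5 h room temperature · Technique – kinetic Fluo-4 NW fluorescence of intracellular calcium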
row,SMILES,B-score
1,CCOCCCNC(=S)Nc1ccc2nc(N3CCN(CC)CC3)cc(C)c2c1,inactive
2,CCc1cccc(C)c1NC(=O)COC(=O)Cc1ccsc1,inactive
3,COc1ccccc1/C=C/CN1CCC(CO)(Cc2ccccc2)CC1,inactive
4,C#CCOc1ccc(/C=C2/C(=O)NN(c3ccccc3)C2=O)cc1OC,inactive
5,Cc1nc(C)c(-c2csc(NCCc3ccccc3)n2)s1,32.5 (active)
6,CSCc1nnc(NC(=O)c2ccc(S(=O)(=O)N3CCCCC3C)cc2)o1 (stereo unspecified),inactive
7,CCc1noc(C)c1C(=O)Nc1nc(-c2ccccc2)cs1,inactive
8,C/C(=N\Nc1cccc(C(=O)O)c1)c1ccc2c(c1)Nc1ccccc1S2,inactive
9,Cc1ccc(C(=O)NNC(=O)C(C)Oc2ccc3ccccc3c2)o1 (stereo unspecified),inactive
10,Cc1onc(-c2ccccc2)c1C(=O)NNC(=S)NC(=O)c1ccc(F)cc1,126 (active)
11,COCCCNc1nc2ccccc2nc1NS(=O)(=O)c1ccc(F)cc1,inactive
12,CCCc1cc(=S)n2c([nH]c3ccccc32)c1C#N,29.9 (active)
13,C=CCN1CN(S(=O)(=O)c2ccc(OC)cc2)c2nc3ccccc3nc21,inactive
14,C=CCNC(=S)NNC(=O)c1cc(Cl)ccc1OC,inactive
15,COc1ccc(CCNC(=O)C(=O)NCC2OCCN2S(=O)(=O)c2ccc(F)cc2)cc1OC (stereo unspecified),inactive
16,CCN(CC)c1ccc(C(=O)NNC(=O)CCc2nc3ccccc3c(=O)[nH]2)cc1,inactive
17,O=C1CCCc2c1nc(-c1cccc(Cl)c1)n2O,inactive
18,C#CCOCCOCCOCCNc1nc(N2CCN(C(=O)CCCCCCCCCCNC(=O)[C@H](CCCCN)n3cc(C)nn3)CC2)nc(N2CCN(C(=O)CCCCCCCCCCNC(=O)[C@H](CO)n3cc(CCCSC)nn3)CC2)n1,29.2 (active)
19,CCn1c(SCC(=O)Nc2ccc(C)cc2)nc2nc3c(cc2c1=O)CCCC3,inactive
20,CCCCN(C)CCCNC(=O)c1cc(-c2cccs2)nc2ccccc12,inactive
21,Cc1ccnc(N2CCCC(C(=O)NC3CC3)C2)n1 (stereo unspecified),inactive
22,Cc1ccc(N=C2SCCCN2C(=O)c2cccc(N3C(=O)CCC3=O)c2)cc1Cl,inactive
23,COC(=O)c1ccccc1Oc1c(F)c(F)nc(N2CCOCC2)c1F,inactive
24,CN(CC(=O)Nc1cccc(F)c1)C(=O)C1CSC2(C)CCC(=O)N12 (stereo unspecified),inactive
25,O=C(CN1CCC(O)(c2ccccc2)CC1)Nc1ccc2c(c1)OCCO2,inactive
26,O=C(CSC1=NS(=O)(=O)c2cc(F)ccc2N1)Nc1ccccc1F,inactive

row,SMILES,B-score
1,CC(C)CC(=O)NC(=S)NNC(=O)c1cccc([N+](=O)[O-])c1,70.6 (active)
2,C#CCOCCOCCOCCNc1nc(N2CCN(C(=O)CCCCCCCCCCNC(=O)[C@H]([C@@H](C)CC)n3cc(CCCCN=C(N)N)nn3)CC2)nc(N2CCN(C(=O)CCCCCCCCCCNC(=O)[C@H](CO)n3cc(CCCSC)nn3)CC2)n1,inactive
3,Cc1ccc(NC(=O)COC(=O)C2C3CC4OC(=O)C2C4C3)cc1Cl (stereo unspecified),inactive
4,CCN(CC)C(=O)C(=O)Nc1cccc(Br)c1,inactive
5,C=CCO/N=C/C1=C(O)C(C(=O)OC)C(C)(C)CC1=O (stereo unspecified),inactive
6,CCCCOc1ccc(CSC(=N)N)cc1[N+](=O)[O-],42.7 (active)
7,O=C(NC(Cc1ccccc1)C(=O)N1CCCC(C(F)(F)F)C1)c1ccccc1 (stereo unspecified),inactive
8,CCOc1ccc(S(=O)(=O)N2CCC(C(=O)OCc3ccc(OC)cc3)CC2)cc1,inactive
9,O=C(NCCC1CCCCN1S(=O)(=O)c1ccc(F)cc1)C(=O)NC1CC1 (stereo unspecified),inactive
10,CCOc1c(Nc2cccc(Cl)c2)c(=O)c1=O,inactive
11,CCCCc1nc(SCC(=O)Nc2nnc(C(C)C)s2)n[nH]1,inactive
12,Cc1cc(NC(=O)CSc2nnnn2-c2ccc(F)cc2)no1,inactive
13,CCCNC(=S)N1CCC(NC(=O)c2ccc(OC)cc2)CC1,inactive
14,O=C1C(=O)N(CC2COc3ccccc3O2)c2ccccc21 (stereo unspecified),56 (active)
15,FC(F)(F)C1CCCN(c2nsc3ccccc23)C1 (stereo unspecified),30.1 (active)
16,CN(C)c1ccc(CNC(=O)CN2C(=O)COc3ccc(S(=O)(=O)N4CCCC4)cc32)cc1,inactive
17,COc1ccc(C(=O)NC2CCN(C(=S)NCCc3ccccc3)CC2)cc1,inactive
18,COc1ccc(Nc2nc(-c3cccnc3)nc3ccccc23)cn1,38.4 (active)
19,c1ccc(-n2cccc2)c(N2CCCCC2)c1,inactive
20,COc1ccc(NC(=O)CC2C(=O)NC3CCCCC3N2C(=O)c2ccc(F)cc2)cc1 (stereo unspecified),inactive
21,Cc1nc2ccccn2c(=O)c1NC(=O)c1cccs1,inactive
22,Cc1nn(CC2CC2)c(=O)n1N(C)c1ncc(C(F)(F)F)cc1Cl,inactive
23,Cc1cc(C)cc(NC(=O)c2cccc(NC(=O)C3C4CC5OC(=O)C3C5C4)c2)c1 (stereo unspecified),inactive
24,Cc1ccnc(SCC(N)=O)n1,inactive
25,Cc1ccc(CSCC2Nc3ccc(C(=O)N4CCN(c5ccc(F)cc5)CC4)cc3NC2=O)cc1 (stereo unspecified),inactive
26,Cc1onc(-c2c(Cl)cccc2Cl)c1C(=O)NNC(=O)c1c(-c2c(Cl)cccc2Cl)noc1C,inactive

row,SMILES,B-score
1,CC(=O)Nc1ccc(NC(=O)CN2C(=O)COc3ccc(S(=O)(=O)N4CCCCC4)cc32)cc1,inactive
2,CCOc1ccc(/C=C/C(=O)N(CC)CC(=O)NCc2cccs2)cc1OC,inactive
3,O=C(N/C(=C/c1ccc(Cl)cc1)C(=O)N1CCCCC1)c1ccco1,inactive
4,C=CCN(C(=O)Nc1ccc2oc(C)nc2c1)c1ccccc1,inactive
5,CCn1c(SCc2ccccc2)nc2c(c1=O)SCC2,inactive
6,Cc1ncoc1C(=O)N1CCCC(C(=O)c2ccc3c4c(cccc24)CC3)C1 (stereo unspecified),inactive
7,O=C(Cc1csc(Nc2nc(=S)[nH]c3ccccc23)n1)NCCCN1CCN(c2cccc(Cl)c2)CC1,inactive
8,S=C1Nc2cc(Cl)ccc2Sc2ccccc21,inactive
9,CCOC(=O)CCc1c(C)c(C#N)c2[nH]c3ccccc3n2c1=O,inactive
10,NC(=O)N1CCCC1C(=O)Nc1ccc(Cl)c(Cl)c1 (stereo unspecified),inactive
11,CN1CCN(/N=C/c2ccc(C#N)cc2)CC1,inactive
12,CC(C[N+](C)(C)C)OC(N)=O (stereo unspecified),36.5 (active)
13,Cc1ccccc1NC(=O)Cn1cc(C(=O)C2CC2)c2ccccc21,inactive
14,COc1ccc(C2(O)C(=O)Nc3ccccc32)cc1 (stereo unspecified),inactive
15,CC(C)(C)Nc1c(-c2cccs2)nc2ccccn12,44.8 (active)
16,N/C(=N\OC(=O)CCCC(=O)O)c1ncc(C(F)(F)F)cc1Cl,inactive
17,OCc1ccc(OCCCOc2cccc3cccnc23)cc1,27.9 (active)
18,CCN(CC(=O)NC(=O)NCc1ccccc1)Cc1nc2ccccc2c(=O)[nH]1,inactive
19,CCN(CC)C(=O)CSC(Nc1cccc(F)c1)=C(C#N)C#N,39.4 (active)
20,CCCCN1C(N)=NC[C@@H]1Cc1ccccc1,inactive
21,COc1ccc(OCc2cn3c(C)cc(C)nc3n2)cc1,inactive
22,COc1cccc(-c2ccc(SCC(=O)N3CCN(c4ccccc4)CC3)nn2)c1,inactive
23,S=c1[nH]nc(NCCc2ccccc2)s1,inactive
24,CCn1c(CC(=O)Nc2ccccc2)nnc1SCC(=O)N1CCOCC1,inactive
25,COc1ccccc1N1CC(C(=O)Nc2nnc(SCC(=O)NC(C)C)s2)CC1=O (stereo unspecified),inactive
26,CC1CN(C(=O)COC(=O)c2cccc(NS(=O)(=O)c3ccccc3)c2)CC(C)O1 (stereo unspecified),inactive

row,SMILES,B-score
1,Cc1ccc(-c2nn(-c3ccccc3)cc2/C=C2\SC(=S)N(CCCCCC(=O)O)C2=O)o1,inactive
2,CCC(C)(C(=O)NC1CCCC1)N(C(=O)CNC(C)=O)c1ccc(C)cc1 (stereo unspecified),inactive
3,COc1cccc(CN(C)CC(O)COC(c2ccccc2)c2ccccc2C)c1 (stereo unspecified),inactive
4,CCN(CC)c1ccc(C(=O)Nn2c(C)nc3ccccc3c2=O)cc1,inactive
5,O=C(COC(=O)c1ccc(O)cc1)Nc1nccs1,inactive
6,Cc1[nH][nH]c(=O)c1C(c1ccc(-c2ccc(Cl)cc2)o1)c1c(C)[nH][nH]c1=O,46.3 (active)
7,O=c1nc2s/c(=C\c3ccco3)c(=O)n2nc1Cc1ccccc1,inactive
8,CCOC(=O)c1nnn(CC(=O)Nc2cccc(F)c2)c1C(=O)OCC,inactive
9,N=C(N)SCc1cccc2ccccc12,36.5 (active)
10,Cc1cc2oc3ccc(NCCC4CCCN4C)cc3c(=O)c2cc1C (stereo unspecified),27.5 (active)
11,COc1cc(/C=C2/C(=O)NN(c3cccc(Cl)c3)C2=O)cc(Br)c1O,45.3 (active)
12,O=c1c2cc(Br)ccc2nc(-c2cccc(Cl)c2)n1O,67.7 (active)
13,Fc1ccc2[nH]c3c(N4CCSCC4)ncnc3c2c1,29.1 (active)
14,CN(C)C(=O)N=NC(=O)N(C)C,inactive
15,CCN(CC(=O)Nc1ccc2c(c1)OCCO2)Cc1cc(=O)oc2cc(C)c(C)cc12,inactive
16,CS(=O)(=O)N(CC(=O)N1CCc2ccccc2C1)c1ccc(Br)cc1,inactive
17,CN(CC(O)COc1ccc(S(=O)(=O)N2CCOCC2)cc1Cl)C1CCCCC1 (stereo unspecified),inactive
18,CC(C)CCN1NC2(CCC(C)CC2)NC1=S (stereo unspecified),inactive
19,Cc1cc(=O)oc2c3c(cc(OCC(=O)N[C@H](C(=O)O)c4ccccc4)c12)OC(C)(C)CC3,inactive
20,COc1ccc(OC)c(C(=O)c2ccc(Cl)cc2)c1,29.4 (active)
21,CCCc1[nH]nc2c1C(C1CC=CCC1)C(C#N)=C(N)O2 (stereo unspecified),inactive
22,Cc1sc2ncn(CC(=O)NCCN(C)C)c(=O)c2c1S(=O)(=O)N1CCC(C)CC1,inactive
23,CCCCn1c(N)c(N(CCOC)C(=O)c2cccc(S(=O)(=O)N3CCCCC3)c2)c(=O)[nH]c1=O,inactive
